Activity calls are given as the source filed them. The rule behind the calls is not given here.
Tests used:
Cavia porcellus [1] = species on record: Cavia porcellus; experiment: Maximum increase in coronary flow in isolated guinea pig heart at a dose of 10 ug.; assay type: functional
Summary of the method: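 Langendorff-perfused isolated guinea pig heart with oxygenated (95% O2/5% CO2) Krebs-Henseleit fluid at 34 ± 1 °C and 60 cm H2O perfusion pressure. Compound dissolved in propylene glycol at 100 µg/mL and infused at 0.1 mL/min. Coronary flow recorded by electromagnetic flow meter before and after infusion, expressed as percent gain. Mean ± SE of five experiments.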

Cavia porcellus [2] = species on record: Cavia porcellus; experiment: Effect on maximum increase in coronary flow in isolated guinea pig heart at a dose of 10 (ug/heart); Inactive; assay type: functional
Canis familiaris [3] = experiment: Change in the mean blood pressure and hypotensive action was measured in dogs at 10 mg/kg dose, 5 min after id administration; assay type: functional, Canis lupus familiaris; settings: route intraduodenal
Summary of the method: (§1)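 Dogs of 12-22 kg were anesthetized with pentobarbital sodium (35 mg/kg ip), given supportive respiration, and opened by left thoracotomy at the fourth intercostal space. Compound was suspended in 0.5% CMC (10 mg/mL) and given intraduodenally via cannula at 10 mg/kg. Blood pressure was taken by carotid cannula and pressure transducer, and heart rate from the ECG. Values are mean ± SE, six experiments.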

Canis familiaris [4] = experiment: Compound was tested for max increase in blood flow through circumflex branch of left coronary artery, 5 min after administration; assay type: functional, Canis lupus familiaris
Summary of the method: (§2)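 Anesthetized dogs (12-22 kg; pentobarbital sodium 35 mg/kg ip, supportive respiration) underwent left thoracotomy at the fourth intercostal space. Flow in the left coronary artery branch was recorded with an electromagnetic flow meter and expressed as percent increase. Compound in 0.5% CMC (10 mg/mL) was given intraduodenally at 10 mg/kg. Values are mean ± SE, six experiments.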

Canis familiaris [5] = experiment: Compound was tested for max increase in blood flow through cicumflex branch of left coronary artery, 30 min after administration; assay type: functional, Canis lupus familiaris; summary of the method: as §2
Canis familiaris [6] = experiment: Change in the heart rate and hypotensive action was measured in dogs at 10 mg/kg dose, 5 min after id administration; assay type: functional, Canis lupus familiaris; settings: route intraduodenal; summary of the method: as §1
Canis familiaris [7] = experiment: Change in the mean blood pressure and hypotensive action was measured in dogs at 10 mg/kg dose, 30 min after id administration; assay type: functional, Canis lupus familiaris; settings: route intraduodenal; summary of the method: as §1
Canis familiaris [8] = experiment: Change in the heart rate and hypotensive action was measured in dogs at 10 mg/kg dose, 120 min after id administration; assay type: functional, Canis lupus familiaris; settings: route intraduodenal; summary of the method: as §1
Canis familiaris [9] = experiment: Change in the heart rate and hypotensive action was measured in dogs at 10 mg/kg dose, 30 min after id administration; assay type: functional, Canis lupus familiaris; settings: route intraduodenal; summary of the method: as §1
Canis familiaris [10] = experiment: Compound was tested for max increase in blood flow through cicumflex branch of left coronary artery, 60 min after administration; assay type: functional, Canis lupus familiaris; summary of the method: as §2
Cavia porcellus [11] = species on record: Cavia porcellus; experiment: pA2 was measured as Calcium antagonistic activity
Canis familiaris [12] = experiment: Change in the mean blood pressure and hypotensive action was measured in dogs at 10 mg/kg dose, 60 min after id administration; assay type: functional, Canis lupus familiaris; settings: route intraduodenal; summary of the method: as §1
Canis familiaris [13] = experiment: Change in the heart rate and hypotensive action was measured in dogs at 10 mg/kg dose, 60 min after id administration; assay type: functional, Canis lupus familiaris; settings: route intraduodenal; summary of the method: as §1
Canis familiaris [14] = experiment: Compound was tested for max increase in blood flow through cicumflex branch of left coronary artery, 120 min after administration; assay type: functional, Canis lupus familiaris; summary of the method: as §2
Canis familiaris [15] = experiment: Change in the mean blood pressure and hypotensive action was measured in dogs at 10 mg/kg dose, 120 min after id administration; assay type: functional, Canis lupus familiaris; settings: route intraduodenal; summary of the method: as §1
Canis familiaris [16] = experiment: Compound was tested for max increase in blood flow through cicumflex branch of left coronary artery, 5 min after administration; assay type: functional, Canis lupus familiaris; summary of the method: as §2

`CCOP(=O)(Cc1ccc(-c2nc3ccc(OC(C)=O)cc3s2)cc1)OCC` was tested, and the Increase (Cavia porcellus [1]) was 56.7%.

Work on `CCOP(=O)(Cc1ccc(-c2nc3ccc(O)cc3s2)cc1)OCC` yielded an Increase (Cavia porcellus [1]) of 63.3%.

`CCOP(=O)(Cc1ccc(-c2nc3ccc(OC)cc3s2)cc1)OCC` showed an Increase (Cavia porcellus [1]) of 20.1%.

Molecule `CCOP(=O)(Cc1ccc(-c2nc3cc(OC(C)=O)ccc3s2)cc1)OCC` has an Increase (Cavia porcellus [1]) of 23.2%.

`CCOP(=O)(Cc1ccc(-c2nc3cc(O)ccc3s2)cc1)OCC` gave an Increase (Cavia porcellus [1]) of 49%.

For `O=P(O)(O)Cc1ccc(-c2nc3ccccc3s2)cc1`, the Increase (Cavia porcellus [2]) was “inactive”.

With `CCOP(=O)(Cc1ccc(-c2nc3ccc([N+](=O)[O-])cc3s2)cc1)OCC` the Increase (Cavia porcellus [2]) was “inactive”.

With `CCCCOP(=O)(Cc1ccc(-c2nc3ccccc3s2)cc1)OCCCC` the Increase (Cavia porcellus [1]) was 37.3%.

`CCOC(=O)Cc1ccc(-c2nc3ccccc3s2)cc1` was tested, and the Increase (Cavia porcellus [2]) was “inactive”.

Work on `CCOP(=O)(Cc1ccc(-c2nc3ccc(C)cc3s2)cc1)OCC` yielded an Increase (Cavia porcellus [1]) of 31.3%.

For `CCOP(=O)(Cc1ccc(-c2nc3ccccc3s2)cc1)OCC` [FOSTEDIL], the Change (Canis familiaris [3]) was -13.4 mmHg, the Increase (Canis familiaris [4]) was 28.2% and the Increase (Canis familiaris [5]) was 65.2%. The Change (Canis familiaris [6]) was -6.9 beats min-1, the Change (Canis familiaris [7]) was -9.7 mmHg and the Change (Canis familiaris [8]) was -18.7 beats min-1. The Change (Canis familiaris [9]) was -18.3 beats min-1, the Increase (Canis familiaris [10]) was 87.5% and the Increase (Cavia porcellus [1]) was 79.9%. It also gave a Kb (Cavia porcellus [11]) of 120 nM, a Change (Canis familiaris [12]) of -12 mmHg and a Change (Canis familiaris [13]) of -20.8 beats min-1. The Increase (Canis familiaris [14]) was 91.8% and the Change (Canis familiaris [15]) was -13.3 mmHg.

`CCOP(=O)(Cc1ccc(-c2nc3ccc(N)cc3s2)cc1)OCC.Cl` gave an Increase (Cavia porcellus [1]) of 50%.

With `Cc1ccc(-c2nc3ccccc3s2)cc1` the Increase (Cavia porcellus [2]) was “inactive”.

In the case of `COc1ccc([C@@H]2Sc3ccccc3N(CCN(C)C)C(=O)[C@@H]2OC(C)=O)cc1.Cl` [DILTIAZEM HYDROCHLORIDE], the Change (Canis familiaris [3]) is reported as -2.7 mmHg, the Increase (Canis familiaris [16]) is reported as 6.5% and the Increase (Canis familiaris [5]) is reported as 85.5%. The Change (Canis familiaris [6]) was 3.2 beats min-1, the Change (Canis familiaris [7]) was -10.7 mmHg and the Change (Canis familiaris [8]) was -27.2 beats min-1. For the same molecule, the Change (Canis familiaris [9]) was -19.7 beats min-1, the Increase (Canis familiaris [10]) was 89.4% and the Increase (Cavia porcellus [1]) was 63.9%. For the same molecule, the Kb (Cavia porcellus [11]) was 417 nM, the Change (Canis familiaris [12]) was -13.8 mmHg and the Change (Canis familiaris [13]) was -29.2 beats min-1. The Increase (Canis familiaris [14]) was 74.6% and the Change (Canis familiaris [15]) was -14.5 mmHg.

`CCOP(=O)(Cc1ccc(-c2nc3ccc(NC(C)=O)cc3s2)cc1)OCC` gave an Increase (Cavia porcellus [1]) of 48.7%.

In the case of `COc1ccc(Cc2nccc3cc(OC)c(OC)cc23)cc1OC.Cl` [PAPAVERINE HYDROCHLORIDE], the Increase (Cavia porcellus [1]) is reported as 55.8%.

In the case of `CCOP(=O)(Cc1ccc(-c2nc3cccc(O)c3s2)cc1)OCC`, the Increase (Cavia porcellus [1]) is reported as 20.6%.

For `CCOP(=O)(Cc1ccc(-c2nc3ccc(Cl)cc3s2)cc1)OCC`, the Increase (Cavia porcellus [1]) was 54.6%.

In the case of `CC(C)OP(=O)(Cc1ccc(-c2nc3ccccc3s2)cc1)OC(C)C`, the Increase (Cavia porcellus [1]) is reported as 75.6%.

With `CCCOP(=O)(Cc1ccc(-c2nc3ccccc3s2)cc1)OCCC` the Increase (Cavia porcellus [1]) was 62.4%.

For `CCOP(=O)(Cc1ccc(-c2nc3cccc(OC(C)=O)c3s2)cc1)OCC`, the Increase (Cavia porcellus [1]) was 71.7%.

`COP(=O)(Cc1ccc(-c2nc3ccccc3s2)cc1)OC` was tested, and the Increase (Cavia porcellus [1]) was 34.8%.
